Structures are written as SMILES. pEC50, pIC50: −log10 of the molar value.

In the first assay the test system is HL-60. The assay can be described thus: Growth inhibition against HL-60 after 24 hours incubation period. The class given is functional. To be noted: Homo sapiens, HL-60, 24 h; read-out: ID50 (the source's name). An outline of the steps:
(§1)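 HL-60 cell growth inhibition; ID50 derived from six concentrations of each nucleoside using the median-effect equation and plot.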
As for `CC(=O)OC[C@H]1O[C@@H](n2cc(C(F)(F)F)c(=O)[nH]c2=O)C[C@@H]1OC(C)=O`, the pIC50 was 3.30.
With `CC(=O)OC[C@H]1O[C@@H](n2cc(C(F)F)c(=O)[nH]c2=O)C[C@@H]1OC(C)=O`, the pIC50 is 4.08.
With `O=c1[nH]c(=O)n([C@@H]2O[C@H](CO)[C@@H](O)[C@@H]2F)cc1CO`, the pIC50 is below 2.30.
With `CC(=O)OC[C@H]1O[C@@H](n2cc(C(F)(F)F)c(=O)[nH]c2=O)[C@@H](F)[C@@H]1OC(C)=O`, the pIC50 is 4.27.
Take `O=c1[nH]c(=O)n([C@H]2C[C@H](O)[C@@H](CO)O2)cc1CF`: the pIC50 was 3.75.
Regarding `Cc1cn([C@H]2C[C@H](O)[C@@H](CO)O2)c(=O)[nH]c1=O` [DOXRIBTIMINE], the pIC50 is 3.05.
Regarding `O=c1[nH]c(=O)n([C@@H]2O[C@H](CO)[C@@H](O)[C@@H]2F)cc1CF`, the pIC50 is 3.00.
The same measure, in the same setting: then `O=c1[nH]c(=O)n([C@H]2C[C@H](O)[C@@H](CO)O2)cc1C(F)(F)F` [TRIFLURIDINE], with 5.82.
With `O=c1[nH]c(=O)n([C@@H]2O[C@H](CO)[C@@H](O)[C@@H]2F)cc1C(F)F`, the pIC50 is 4.01.

Another assay relates to HL-60. Briefly: Growth inhibition against HL-60 after 48 hours incubation period. Type of assay: functional. To be noted: Homo sapiens, HL-60, 48 h; read-out: ID50 (the source's name). A digest of the protocol:
as §1
In the case of `CC(=O)OC[C@H]1O[C@@H](n2cc(C(F)(F)F)c(=O)[nH]c2=O)C[C@@H]1OC(C)=O`, the pIC50 was 4.72.
Regarding `CC(=O)OC[C@H]1O[C@@H](n2cc(C(F)F)c(=O)[nH]c2=O)C[C@@H]1OC(C)=O`, the pIC50 was 4.85.
In the case of `O=c1[nH]c(=O)n([C@@H]2O[C@H](CO)[C@@H](O)[C@@H]2F)cc1CO`, the pIC50 was 2.94.
Consider `CC(=O)OC[C@H]1O[C@@H](n2cc(C(F)(F)F)c(=O)[nH]c2=O)[C@@H](F)[C@@H]1OC(C)=O`, for which the pIC50 was 4.21.
As to `O=c1[nH]c(=O)n([C@H]2C[C@H](O)[C@@H](CO)O2)cc1CF`, the pIC50 was below 3.00.
As to `Cc1cn([C@H]2C[C@H](O)[C@@H](CO)O2)c(=O)[nH]c1=O` [DOXRIBTIMINE], the pIC50 was 3.34.
Take `O=c1[nH]c(=O)n([C@@H]2O[C@H](CO)[C@@H](O)[C@@H]2F)cc1CF`: the pIC50 is 3.69.
`O=c1[nH]c(=O)n([C@H]2C[C@H](O)[C@@H](CO)O2)cc1C(F)(F)F` [TRIFLURIDINE]: the pIC50 is 5.77.
In the case of `O=c1[nH]c(=O)n([C@@H]2O[C@H](CO)[C@@H](O)[C@@H]2F)cc1C(F)F`, the pIC50 is 4.92.

The test system of another assay is HL-60. The assay can be described thus: Growth inhibition against HL-60 after 72 hours incubation period. The class given is functional. To be noted: Homo sapiens, HL-60, 72 h; read-out: ID50 (the source's name). An outline of the steps: as §1
`CC(=O)OC[C@H]1O[C@@H](n2cc(C(F)(F)F)c(=O)[nH]c2=O)C[C@@H]1OC(C)=O`: the pIC50 was 5.07.
For `CC(=O)OC[C@H]1O[C@@H](n2cc(C(F)F)c(=O)[nH]c2=O)C[C@@H]1OC(C)=O`, the pIC50 was 4.85.
Regarding `O=c1[nH]c(=O)n([C@@H]2O[C@H](CO)[C@@H](O)[C@@H]2F)cc1CO`, the pIC50 is 2.72.
Same read-out and setting: under `CC(=O)OC[C@H]1O[C@@H](n2cc(C(F)(F)F)c(=O)[nH]c2=O)[C@@H](F)[C@@H]1OC(C)=O` stands 4.19.
For `O=c1[nH]c(=O)n([C@H]2C[C@H](O)[C@@H](CO)O2)cc1CF`, the pIC50 is below 3.00.
On to `Cc1cn([C@H]2C[C@H](O)[C@@H](CO)O2)c(=O)[nH]c1=O` [DOXRIBTIMINE], for which the pIC50 was 3.47.
Turning to `O=c1[nH]c(=O)n([C@@H]2O[C@H](CO)[C@@H](O)[C@@H]2F)cc1CF`, the pIC50 is 3.92.
On to `O=c1[nH]c(=O)n([C@H]2C[C@H](O)[C@@H](CO)O2)cc1C(F)(F)F` [TRIFLURIDINE], for which the pIC50 was 6.85.
Consider `O=c1[nH]c(=O)n([C@@H]2O[C@H](CO)[C@@H](O)[C@@H]2F)cc1C(F)F`, for which the pIC50 was 5.18.

The next assay relates to HL-60. Briefly: The compound was tested for [3H]TdR incorporation into DNA in HL-60 cells. To be noted: Homo sapiens, HL-60, 30 min; read-out: ID50 (the source's name). Type of assay: functional. A digest of the protocol: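 HL-60 cells labelled with [methyl-3H]TDR (1 µCi, 0.02 µM) for 30 min, then label incorporated into DNA measured. ID50 derived from six nucleoside concentrations using the median-effect equation and plot.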
In the case of `O=c1[nH]c(=O)n([C@H]2C[C@H](O)[C@@H](CO)O2)cc1CF`, the pIC50 is 4.73.
For `Cc1cn([C@H]2C[C@H](O)[C@@H](CO)O2)c(=O)[nH]c1=O` [DOXRIBTIMINE], the pIC50 was 6.21.
Take `O=c1[nH]c(=O)n([C@@H]2O[C@H](CO)[C@@H](O)[C@@H]2F)cc1CF`: the pIC50 is 3.72.
With `O=c1[nH]c(=O)n([C@H]2C[C@H](O)[C@@H](CO)O2)cc1C(F)(F)F` [TRIFLURIDINE], the pIC50 was 4.85.
As to `O=c1[nH]c(=O)n([C@@H]2O[C@H](CO)[C@@H](O)[C@@H]2F)cc1C(F)F`, the pIC50 is below 3.00.

The next assay relates to Human alphaherpesvirus 2. Briefly: Effective dose required for antiherpes activity against HSV-2(G) strain. The following applies: read-out: ED50 (the source's name). The class given is functional.
As to `CC(=O)OC[C@H]1O[C@@H](n2cc(C(F)(F)F)c(=O)[nH]c2=O)C[C@@H]1OC(C)=O`, the pEC50 was 4.79.
As for `CC(=O)OC[C@H]1O[C@@H](n2cc(C(F)F)c(=O)[nH]c2=O)C[C@@H]1OC(C)=O`, the pEC50 is 4.60.
Same read-out and setting: under `O=c1[nH]c(=O)n([C@@H]2O[C@H](CO)[C@@H](O)[C@@H]2F)cc1CO` stands 5.26; under `CC(=O)OC[C@H]1O[C@@H](n2cc(C(F)(F)F)c(=O)[nH]c2=O)[C@@H](F)[C@@H]1OC(C)=O`, 5.89.
The same measure, in the same setting: then `O=c1[nH]c(=O)n([C@H]2C[C@H](O)[C@@H](CO)O2)cc1CF`, with below 4.00.
Take `Cc1cn([C@H]2C[C@H](O)[C@@H](CO)O2)c(=O)[nH]c1=O` [DOXRIBTIMINE]: the pEC50 was below 3.00.
On to `O=c1[nH]c(=O)n([C@@H]2O[C@H](CO)[C@@H](O)[C@@H]2F)cc1CF`, for which the pEC50 was 6.10.
Consider `O=c1[nH]c(=O)n([C@H]2C[C@H](O)[C@@H](CO)O2)cc1C(F)(F)F` [TRIFLURIDINE], for which the pEC50 was 5.73.
Regarding `O=c1[nH]c(=O)n([C@@H]2O[C@H](CO)[C@@H](O)[C@@H]2F)cc1C(F)F`, the pEC50 is 5.98.

The test system of a further assay is Human alphaherpesvirus 1. Briefly: Effective dose required for antiherpes activity against HSV-1(F) strain. Type of assay: functional. To be noted: read-out: ED50 (the source's name).
Consider `CC(=O)OC[C@H]1O[C@@H](n2cc(C(F)(F)F)c(=O)[nH]c2=O)C[C@@H]1OC(C)=O`, for which the pEC50 is 5.33.
Regarding `CC(=O)OC[C@H]1O[C@@H](n2cc(C(F)F)c(=O)[nH]c2=O)C[C@@H]1OC(C)=O`, the pEC50 is 4.77.
Regarding `O=c1[nH]c(=O)n([C@@H]2O[C@H](CO)[C@@H](O)[C@@H]2F)cc1CO`, the pEC50 was 5.70.
As for `CC(=O)OC[C@H]1O[C@@H](n2cc(C(F)(F)F)c(=O)[nH]c2=O)[C@@H](F)[C@@H]1OC(C)=O`, the pEC50 is 5.89.
As for `O=c1[nH]c(=O)n([C@H]2C[C@H](O)[C@@H](CO)O2)cc1CF`, the pEC50 is below 4.00.
With `Cc1cn([C@H]2C[C@H](O)[C@@H](CO)O2)c(=O)[nH]c1=O` [DOXRIBTIMINE], the pEC50 was below 3.00.
On the same count and under the same terms, under `O=c1[nH]c(=O)n([C@@H]2O[C@H](CO)[C@@H](O)[C@@H]2F)cc1CF` stands 6.17; under `O=c1[nH]c(=O)n([C@H]2C[C@H](O)[C@@H](CO)O2)cc1C(F)(F)F` [TRIFLURIDINE], 6.11; under `O=c1[nH]c(=O)n([C@@H]2O[C@H](CO)[C@@H](O)[C@@H]2F)cc1C(F)F`, 6.47.

Another assay deals with Thymidylate synthase (Mus musculus) (UniProt P07607). The assay can be described thus: The compound was tested for inhibition of thymidylate synthase (TS) in L1210 cells. The class given is cell-based.
Chain of Thymidylate synthase (Mus musculus) (P07607 whole entry, looked up): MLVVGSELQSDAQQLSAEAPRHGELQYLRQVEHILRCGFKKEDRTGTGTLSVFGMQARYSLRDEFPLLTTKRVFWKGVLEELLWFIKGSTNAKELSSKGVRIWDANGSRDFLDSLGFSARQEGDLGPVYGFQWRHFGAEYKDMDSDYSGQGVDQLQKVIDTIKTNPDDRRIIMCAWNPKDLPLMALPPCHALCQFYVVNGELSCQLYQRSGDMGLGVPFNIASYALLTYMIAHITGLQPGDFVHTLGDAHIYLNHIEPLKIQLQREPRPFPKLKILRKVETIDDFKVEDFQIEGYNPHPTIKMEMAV
Settings: not given
An outline of the steps: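 In situ thymidylate synthase activity in intact L1210 cells, measured as tritium released from [5-3H]UDR. Reported as ID50.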
Compound `O=c1[nH]c(=O)n([C@@H]2O[C@H](CO)[C@@H](O)[C@@H]2F)cc1CO` gave an ID50 above 1000 µM.
In turn, `O=c1[nH]c(=O)n([C@H]2C[C@H](O)[C@@H](CO)O2)cc1CF` yielded an ID50 of 11 µM.
As to `Cc1cn([C@H]2C[C@H](O)[C@@H](CO)O2)c(=O)[nH]c1=O` [DOXRIBTIMINE], the ID50 came to 75 µM.
The compound `O=c1[nH]c(=O)n([C@@H]2O[C@H](CO)[C@@H](O)[C@@H]2F)cc1CF` came in with an ID50 above 1000 µM.
As for `O=c1[nH]c(=O)n([C@H]2C[C@H](O)[C@@H](CO)O2)cc1C(F)(F)F` [TRIFLURIDINE], the ID50 is 0.035 µM.
On the same count and under the same terms, under `O=c1[nH]c(=O)n([C@@H]2O[C@H](CO)[C@@H](O)[C@@H]2F)cc1C(F)F` stands 56 µM.

The record behind these values is ChEMBL document CHEMBL1124187, “Nucleosides. 150. Synthesis and some biological properties of 5-monofluoromethyl, 5-difluoromethyl, and 5-trifluoromethyl derivatives of 2'-deoxyuridine and 2'-deoxy-2'-fluoro-beta-D-arabinofuranosyluracil” (1988).
